In ChEMBL document CHEMBL1130259, “Nonsymmetrically substituted cyclic urea HIV protease inhibitors” (J Med Chem, 1997):

How the values were obtained:
[1] = target: Human immunodeficiency virus type 1 protease (Human immunodeficiency virus 1, UniProt Q72874); assay: Affinity against HIV protease
[2] = target: Human immunodeficiency virus type 1 protease (Human immunodeficiency virus 1) (UniProt Q72874)
[3] = Partition coefficient (logP) (HPLC); assay type: physicochemical; conditions: octanol/water
[4] = Clearance of compound (5 mg/kg, intravenously), in dog plasma; assay type: ADME, organism-based, Canis lupus familiaris; conditions: iv
Summary of the method: (§1)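 Female Beagle dogs given a 5.0 mg/kg intravenous dose. Formulation was 10.0 mg/mL in PEG400/water/EtOH (60/30/10), dosed at 0.5 mL/kg. Compound levels were measured in plasma by a method validated over 0.10–50.0 μg/mL.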

[5] = Half life (5 mg/kg, intravenously) determined by administering intravenously in dogs; assay type: ADME, organism-based, Canis lupus familiaris; conditions: dog, in vivo, iv; summary of the method: as §1
[6] = Oral bioavailability in dog (dose 10 mg/kg); assay type: ADME, organism-based, Canis lupus familiaris; conditions: in vivo
Summary of the method: (§2)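 Female Beagle dogs received either 10.0 mg/kg orally (three dogs; 10.0 mg/mL, 1.0 mL/kg) or 5.0 mg/kg intravenously (same formulation, 0.5 mL/kg). Vehicle was PEG400/water/EtOH (60/30/10). Plasma concentrations were assayed by a method validated over 0.10–50.0 μg/mL.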

[7] = Half life (10 mg/kg, perorally) […] in dogs; assay type: ADME, organism-based, Canis lupus familiaris; conditions: dog, in vivo
Summary of the method: (§3)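 Three female Beagle dogs were dosed orally at 10.0 mg/kg. The compound was given at 10.0 mg/mL in PEG400/water/EtOH (60/30/10) at 1.0 mL/kg. Plasma drug was quantified by a method validated in dog plasma over 0.10–50.0 μg/mL.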

[8] = Apparent volume of distribution of compound (5 mg/kg, intravenously) in dogs; assay type: ADME, organism-based, Canis lupus familiaris; conditions: dog, in vivo, iv, read-out: Vss; summary of the method: as §1
[9] = Maximum concentration (10 mg/kg, perorally) in plasma of dogs; assay type: ADME, organism-based, Canis lupus familiaris; set-up: dose 10 mg/kg, route oral; conditions: dog, po; summary of the method: as §3
[10] = Clearance of compound in dog plasma; assay type: ADME, organism-based, Canis lupus familiaris; summary of the method: as §1
[11] = Maximum concentration in dog plasma; assay type: ADME, organism-based, Canis lupus familiaris; summary of the method: as §2
[12] = Half life determined by administering intravenously in dog plasma; assay type: ADME, organism-based, Canis lupus familiaris; conditions: iv; summary of the method: as §1
[13] = Apparent volume of distribution of compound in dog plasma; assay type: ADME, organism-based, Canis lupus familiaris; conditions: read-out: Vss; summary of the method: as §1
[14] = Maximum concentration (5 mg/kg, intravenously) in plasma of dogs; assay type: ADME, organism-based, Canis lupus familiaris; set-up: dose 5 mg/kg, route intravenous; conditions: dog, iv; summary of the method: as §1
[15] = Clearance (5 mg/kg, intravenously) in dog plasma; conditions: iv
[16] = Apparent volume of distribution of compound (5 mg/kg, intravenously) in dogs; conditions: dog, in vivo, iv, read-out: Vss
[17] = Maximum concentration (10 mg/kg, orally) in plasma of dogs; assay type: ADME, organism-based, Canis lupus familiaris; set-up: dose 10 mg/kg, route oral; conditions: dog, po; summary of the method: as §3
[18] = Half life (10 mg/kg, orally) […] in dog plasma; assay type: ADME, organism-based, Canis lupus familiaris; summary of the method: as §3
[19] = Half life (5 mg/kg, intravenously) determined by administering intravenously in dogs; conditions: dog, in vivo, iv
[20] = Half life determined by administering intravenously in dog; assay type: ADME, organism-based, Canis lupus familiaris; conditions: in vivo, iv; summary of the method: as §1
Canis lupus familiaris = species: Canis lupus familiaris; assay: Clearance of compound in dog plasma

Compound | Ki [1] | IC90 [2] | logP [3] | other results
COc1cc(CN2C(=O)N(Cc3cccc(C(=O)Nc4cnccn4)c3)[C@H](Cc3ccccc3)[C@H](O)[C@@H](O)[C@H]2Cc2ccccc2)cc(OC)c1 | 2.51 nM | 743 nM | 4.84 | –
Cc1ccc(NC(=O)c2cccc(CN3C(=O)N(Cc4cccc(N)c4)[C@H](Cc4ccccc4)[C@H](O)[C@@H](O)[C@H]3Cc3ccccc3)c2)nc1 | 0.075 nM | 16.5 nM | 4.47 | –
COc1cc(CN2C(=O)N(Cc3cccc(C(=O)Nc4ccc(C)cn4)c3)[C@H](Cc3ccccc3)[C@H](O)[C@@H](O)[C@H]2Cc2ccccc2)cc(OC)c1 | 1.9 nM | 282 nM | 5.59 | –
O=C1N(Cc2ccc(CO)cc2)[C@H](Cc2ccccc2)[C@H](O)[C@@H](O)[C@@H](Cc2ccccc2)N1Cc1ccc(CO)cc1 [DMP-323] | – | 115 nM | 3.56 | –
CC(C)(C)NC(=O)c1cccc(CN2C(=O)N(Cc3cccc(N)c3)[C@H](Cc3ccccc3)[C@H](O)[C@@H](O)[C@H]2Cc2ccccc2)c1 | 0.41 nM | 114 nM | 5.28 | –
Nc1cccc(CN2C(=O)N(Cc3cccc(C(=O)Nc4ncc[nH]4)c3)[C@H](Cc3ccccc3)[C@H](O)[C@@H](O)[C@H]2Cc2ccccc2)c1 | 0.012 nM | 26.2 nM | 3.39 | clearance [4]: 8.33 mL/min/kg; half-life [5]: 5.6 h; bioavailability [6]: 68%; half-life [7]: 10.3 h; Vd [8]: 4 L/kg; Cmax [9]: 900 ng/mL
COc1cccc(CN2C(=O)N(Cc3cccc(C(=O)Nc4cnccn4)c3)[C@H](Cc3ccccc3)[C@H](O)[C@@H](O)[C@H]2Cc2ccccc2)c1 | 0.038 nM | 91.2 nM | 4.75 | –
COc1cccc(CN2C(=O)N(Cc3cccc(C(=O)Nc4ccc(C)cn4)c3)[C@H](Cc3ccccc3)[C@H](O)[C@@H](O)[C@H]2Cc2ccccc2)c1 | 0.069 nM | 41.6 nM | 5.51 | –
O=C(Nc1cnccn1)c1cccc(CN2C(=O)N(Cc3cccc(C(=O)Nc4cnccn4)c3)[C@H](Cc3ccccc3)[C@H](O)[C@@H](O)[C@H]2Cc2ccccc2)c1 | – | 3.5 nM | – | clearance [10]: 46.7 mL/min/kg; Cmax [11]: 400 ng/mL; half-life [12]: 0.8 h; Vd [13]: 3 L/kg
Nc1cccc(CN2C(=O)N(Cc3cccc(C(=O)Nc4nc5ccccc5[nH]4)c3)[C@H](Cc3ccccc3)[C@H](O)[C@@H](O)[C@H]2Cc2ccccc2)c1 | 0.023 nM | 13.2 nM | 4.95 | half-life [5]: 1.5 h; bioavailability [6]: 109%; Cmax [14]: 5500 ng/mL
CC(C)c1nc(CN(C)C(=O)N[C@H](C(=O)N[C@@H](Cc2ccccc2)C[C@H](O)[C@H](Cc2ccccc2)NC(=O)OCc2cncs2)C(C)C)cs1 | – | 76 nM | – | –
O=C(Nc1ccccn1)c1cccc(CN2C(=O)N(Cc3cccc(C(=O)Nc4ccccn4)c3)[C@H](Cc3ccccc3)[C@H](O)[C@@H](O)[C@H]2Cc2ccccc2)c1 | – | 2.8 nM | – | clearance [10]: 70 mL/min/kg; Cmax [11]: < 200 ng/mL; half-life [12]: 1.1 h; Vd [13]: 10.3 L/kg
COc1cc(CN2C(=O)N(Cc3cccc(C(=O)Nc4ccccn4)c3)[C@H](Cc3ccccc3)[C@H](O)[C@@H](O)[C@H]2Cc2ccccc2)cc(OC)c1 | 0.86 nM | 129 nM | 5.2 | –
CC(C)(C)NC(=O)[C@@H]1CN(Cc2cccnc2)CCN1C[C@@H](O)C[C@@H](Cc1ccccc1)C(=O)N[C@H]1c2ccccc2C[C@H]1O | – | 50 nM | – | –
Nc1cccc(CN2C(=O)N(Cc3cccc(N)c3)[C@H](Cc3ccccc3)[C@H](O)[C@@H](O)[C@H]2Cc2ccccc2)c1 [MOZENAVIR] | 0.31 nM | – | 3.17 | bioavailability [6]: 79.2%; clearance [15]: 3.33 mL/min/kg; Vd [16]: 1.3 L/kg; Cmax [17]: 6000 ng/mL; half-life [18]: 2.5 h; half-life [19]: 3.6 h
O=C(Nc1ccccn1)c1cccc(CN2C(=O)N(Cc3cccc([N+](=O)[O-])c3)[C@H](Cc3ccccc3)[C@H](O)[C@@H](O)[C@H]2Cc2ccccc2)c1 | 0.096 nM | 97.5 nM | 5.05 | –
Nc1cccc(CN2C(=O)N(Cc3cccc(C(=O)Nc4cnccn4)c3)[C@H](Cc3ccccc3)[C@H](O)[C@@H](O)[C@H]2Cc2ccccc2)c1 | 0.016 nM | 20.2 nM | 3.77 | –
N#CCNC(=O)c1cccc(CN2C(=O)N(Cc3cccc(C(=O)NCC(=O)O)c3)[C@H](Cc3ccccc3)[C@H](O)[C@@H](O)[C@H]2Cc2ccccc2)c1 | 0.024 nM | 741 nM | 2.44 | –
CC(C)CN(C[C@@H](O)[C@H](Cc1ccccc1)NC(=O)O[C@H]1CCOC1)S(=O)(=O)c1ccc(N)cc1 | – | 46 nM | – | –
COc1cc(CN2C(=O)N(Cc3cccc(C(=O)Nc4cccc(C)n4)c3)[C@H](Cc3ccccc3)[C@H](O)[C@@H](O)[C@H]2Cc2ccccc2)cc(OC)c1 | 0.7 nM | 282 nM | 5.69 | –
COc1cccc(CN2C(=O)N(Cc3cccc(C(=O)Nc4cccc(C)n4)c3)[C@H](Cc3ccccc3)[C@H](O)[C@@H](O)[C@H]2Cc2ccccc2)c1 | 0.053 nM | 42.7 nM | 5.54 | –
COc1cccc(CN2C(=O)N(Cc3cccc(C(=O)Nc4ccccn4)c3)[C@H](Cc3ccccc3)[C@H](O)[C@@H](O)[C@H]2Cc2ccccc2)c1 | 0.047 nM | 30 nM | 5.06 | –
Cc1ccc(NC(=O)c2cccc(CN3C(=O)N(Cc4cccc(C(=O)Nc5ccc(C)cn5)c4)[C@H](Cc4ccccc4)[C@H](O)[C@@H](O)[C@H]3Cc3ccccc3)c2)nc1 | – | 3.1 nM | – | half-life [20]: 1 h; clearance (Canis lupus familiaris): 66.7 mL/min/kg; Cmax [11]: 100 ng/mL; Vd [13]: 4.5 L/kg
CC(C)(C)NC(=O)[C@@H]1C[C@@H]2CCCC[C@@H]2CN1C[C@@H](O)[C@H](Cc1ccccc1)NC(=O)[C@H](CC(N)=O)NC(=O)c1ccc2ccccc2n1 | – | 10.4 nM | – | –
